The target of one assay is Histone deacetylase 3 (Homo sapiens, UniProt O15379). The assay is described as follows: Inhibition of human recombinant HDAC3 using [Ac-Leu-Gly-Lys(Ac)-AMC substrate incubated for 15 to 30 mins.
The target in another assay is Histone deacetylase 2 (Homo sapiens, UniProt Q92769). In words: Inhibition of human recombinant HDAC2 using [Ac-Leu-Gly-Lys(Ac)-AMC substrate incubated for 15 to 30 mins.
For assay [1], the target named is T1, Polyamine deacetylase HDAC10 (Homo sapiens, UniProt Q969S8).
T1 sequence (Q969S8 whole entry): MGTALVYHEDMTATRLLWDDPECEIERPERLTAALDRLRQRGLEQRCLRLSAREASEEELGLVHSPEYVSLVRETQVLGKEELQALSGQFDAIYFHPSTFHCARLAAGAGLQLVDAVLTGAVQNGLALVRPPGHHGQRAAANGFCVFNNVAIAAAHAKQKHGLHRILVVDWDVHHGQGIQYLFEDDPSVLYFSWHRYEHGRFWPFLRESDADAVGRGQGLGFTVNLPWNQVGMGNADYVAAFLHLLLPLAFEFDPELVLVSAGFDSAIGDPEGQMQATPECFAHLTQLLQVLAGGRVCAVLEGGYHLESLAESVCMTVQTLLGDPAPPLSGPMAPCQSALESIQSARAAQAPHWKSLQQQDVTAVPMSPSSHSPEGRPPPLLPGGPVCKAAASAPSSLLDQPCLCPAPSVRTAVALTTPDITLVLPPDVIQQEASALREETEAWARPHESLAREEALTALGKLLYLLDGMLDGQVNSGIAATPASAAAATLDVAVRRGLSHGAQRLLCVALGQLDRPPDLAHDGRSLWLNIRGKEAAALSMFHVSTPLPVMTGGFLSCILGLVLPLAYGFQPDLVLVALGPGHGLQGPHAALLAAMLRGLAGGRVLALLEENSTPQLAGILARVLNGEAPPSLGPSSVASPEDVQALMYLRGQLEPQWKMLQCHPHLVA
In words: Inhibition of human recombinant HDAC10 using Ac-Arg-His-Lys(Ac)-Lys(Ac)-AMC substrate incubated for 15 to 30 mins.

For a further assay, the system named is EB-3. The assay is described as follows: Cytotoxic activity against human EB3 cells assessed as growth inhibition up to 25 uM after 3 days by MTT assay. The format is functional, cell-based. The method in brief: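 EB-3 (EBV-infected human Burkitt's lymphoma) cells seeded at 2 × 10^4 per well in RPMI-1640 with 10% FCS and 1% penicillin/streptomycin, cultured overnight at 37 °C, 5% CO2, then given compound or DMSO vehicle. 2-fold dilution series from DMSO stocks; 3 days exposure. MTT added for 4 h, formazan dissolved in acidic 2-propanol, A570 minus 630 nm. Three experiments in duplicate.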

The target of assay [2] is T2, Histone deacetylase 8 (Homo sapiens) (UniProt Q9BY41).
T2 sequence (whole entry): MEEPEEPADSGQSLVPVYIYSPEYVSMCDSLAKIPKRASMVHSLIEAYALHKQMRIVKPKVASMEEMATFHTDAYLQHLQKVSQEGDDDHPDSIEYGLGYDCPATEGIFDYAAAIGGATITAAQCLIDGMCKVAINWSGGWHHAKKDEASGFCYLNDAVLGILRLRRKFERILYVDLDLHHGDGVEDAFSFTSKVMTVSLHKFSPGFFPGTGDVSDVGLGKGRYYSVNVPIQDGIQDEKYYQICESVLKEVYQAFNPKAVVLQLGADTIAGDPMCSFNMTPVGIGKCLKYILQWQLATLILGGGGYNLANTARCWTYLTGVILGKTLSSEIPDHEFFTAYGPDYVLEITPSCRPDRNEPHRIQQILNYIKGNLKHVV
The assay is described as follows: Inhibition of human recombinant HDAC8 at 20 uM using [Ac-Leu-Gly-Lys(Ac)-AMC substrate incubated for 15 to 30 mins. The essentials:
(§1)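 Recombinant human enzyme (HDAC6 2.4 ng/μL; HDAC8 0.2 ng/μL final) in pH 8.0 Tris buffer with BSA. Ac-Leu-Gly-Lys(Ac)-AMC substrate at 20 μM for HDAC6 and 200 μM for HDAC8. Incubated 30 min at 37 °C, then trypsin development 15–30 min at room temperature. Fluorescence read at ex 360/em 460 nm.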

In another assay the target is T3, Histone deacetylase 11 (Homo sapiens, UniProt Q96DB2).
T3 sequence (Q96DB2 whole entry): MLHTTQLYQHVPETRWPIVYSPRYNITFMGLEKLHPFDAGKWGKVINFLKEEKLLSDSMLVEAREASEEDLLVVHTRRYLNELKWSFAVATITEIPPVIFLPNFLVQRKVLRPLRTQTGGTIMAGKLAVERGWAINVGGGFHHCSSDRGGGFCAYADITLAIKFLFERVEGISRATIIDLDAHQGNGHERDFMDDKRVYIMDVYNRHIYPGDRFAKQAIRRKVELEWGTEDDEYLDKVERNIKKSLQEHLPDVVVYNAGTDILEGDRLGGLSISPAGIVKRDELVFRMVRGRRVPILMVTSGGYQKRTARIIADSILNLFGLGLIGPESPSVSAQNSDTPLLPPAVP
In words: Inhibition of human recombinant HDAC11 using [Ac-Leu-Gly-Lys(Ac)-AMC substrate incubated for 15 to 30 mins.

In assay [3] the target is T4, Protein deacetylase HDAC6 (Homo sapiens, UniProt Q9UBN7).
T4 sequence (Q9UBN7 whole entry): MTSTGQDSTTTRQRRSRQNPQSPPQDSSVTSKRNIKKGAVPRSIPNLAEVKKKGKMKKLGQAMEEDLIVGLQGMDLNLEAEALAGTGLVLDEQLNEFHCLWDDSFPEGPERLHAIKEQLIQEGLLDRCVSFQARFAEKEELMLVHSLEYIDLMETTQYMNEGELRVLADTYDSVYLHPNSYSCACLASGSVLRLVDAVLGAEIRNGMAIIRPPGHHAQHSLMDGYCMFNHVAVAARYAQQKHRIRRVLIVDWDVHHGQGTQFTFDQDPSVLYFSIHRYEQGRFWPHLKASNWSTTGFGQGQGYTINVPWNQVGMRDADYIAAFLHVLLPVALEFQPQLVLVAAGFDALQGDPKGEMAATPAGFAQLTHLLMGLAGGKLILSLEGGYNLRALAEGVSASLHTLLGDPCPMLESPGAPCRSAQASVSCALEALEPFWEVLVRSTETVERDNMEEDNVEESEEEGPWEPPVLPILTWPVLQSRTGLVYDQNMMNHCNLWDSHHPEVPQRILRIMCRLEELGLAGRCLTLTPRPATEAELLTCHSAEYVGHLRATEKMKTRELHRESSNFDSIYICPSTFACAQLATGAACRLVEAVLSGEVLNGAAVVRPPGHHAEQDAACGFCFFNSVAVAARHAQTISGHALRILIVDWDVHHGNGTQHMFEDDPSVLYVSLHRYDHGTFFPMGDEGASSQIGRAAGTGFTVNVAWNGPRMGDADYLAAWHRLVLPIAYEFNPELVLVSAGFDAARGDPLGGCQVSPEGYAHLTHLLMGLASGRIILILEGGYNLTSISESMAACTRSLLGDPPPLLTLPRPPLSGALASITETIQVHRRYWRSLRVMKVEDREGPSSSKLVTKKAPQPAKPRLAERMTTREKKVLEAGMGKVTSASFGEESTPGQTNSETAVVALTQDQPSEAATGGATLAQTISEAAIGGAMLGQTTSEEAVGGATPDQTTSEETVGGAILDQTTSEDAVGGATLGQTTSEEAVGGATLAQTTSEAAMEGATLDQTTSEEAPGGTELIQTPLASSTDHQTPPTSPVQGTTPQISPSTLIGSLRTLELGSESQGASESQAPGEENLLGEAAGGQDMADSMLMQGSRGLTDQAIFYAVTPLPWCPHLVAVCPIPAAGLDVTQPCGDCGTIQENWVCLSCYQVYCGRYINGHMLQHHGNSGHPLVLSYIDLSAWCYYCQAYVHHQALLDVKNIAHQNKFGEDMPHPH
In words: Inhibition of human recombinant HDAC6 using [Ac-Leu-Gly-Lys(Ac)-AMC substrate incubated for 15 to 30 mins.

The target of another assay is Histone deacetylase 1 (Homo sapiens, UniProt Q13547). In words: Inhibition of human recombinant HDAC1 using [Ac-Leu-Gly-Lys(Ac)-AMC substrate incubated for 15 to 30 mins.
Sequence of Histone deacetylase 1 (Q13547 whole entry): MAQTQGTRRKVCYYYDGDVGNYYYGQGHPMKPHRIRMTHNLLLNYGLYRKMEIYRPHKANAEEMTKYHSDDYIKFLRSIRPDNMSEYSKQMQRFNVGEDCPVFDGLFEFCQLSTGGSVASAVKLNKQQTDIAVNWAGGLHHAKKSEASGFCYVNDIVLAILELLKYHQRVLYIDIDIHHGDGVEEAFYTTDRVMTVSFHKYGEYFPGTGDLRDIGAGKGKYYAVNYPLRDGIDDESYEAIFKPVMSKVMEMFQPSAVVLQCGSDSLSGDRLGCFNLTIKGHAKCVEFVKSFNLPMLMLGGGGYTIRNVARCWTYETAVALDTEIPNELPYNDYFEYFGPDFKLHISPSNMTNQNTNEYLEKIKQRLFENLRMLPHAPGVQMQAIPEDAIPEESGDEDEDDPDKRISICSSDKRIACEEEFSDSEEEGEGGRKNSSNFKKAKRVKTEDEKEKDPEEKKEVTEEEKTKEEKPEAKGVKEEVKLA
A further assay has as its target T5, Histone deacetylase 8 (Homo sapiens, UniProt Q9BY41).
T5 sequence (Q9BY41 whole entry): T2 sequence (whole entry)
In words: Inhibition of human recombinant HDAC8 using [Ac-Leu-Gly-Lys(Ac)-AMC substrate incubated for 15 to 30 mins.

For assay [4], the target named is T6, Protein deacetylase HDAC6 (Homo sapiens) (UniProt Q9UBN7).
T6 sequence (whole entry): T4 sequence (Q9UBN7 whole entry)
In words: Inhibition of human recombinant HDAC6 at 20 uM using [Ac-Leu-Gly-Lys(Ac)-AMC substrate incubated for 15 to 30 mins. The method in brief: as §1

Active and inactive are the calls of the source. The rule behind the calls is not given here.

Sequence of Histone deacetylase 3 (O15379 whole entry): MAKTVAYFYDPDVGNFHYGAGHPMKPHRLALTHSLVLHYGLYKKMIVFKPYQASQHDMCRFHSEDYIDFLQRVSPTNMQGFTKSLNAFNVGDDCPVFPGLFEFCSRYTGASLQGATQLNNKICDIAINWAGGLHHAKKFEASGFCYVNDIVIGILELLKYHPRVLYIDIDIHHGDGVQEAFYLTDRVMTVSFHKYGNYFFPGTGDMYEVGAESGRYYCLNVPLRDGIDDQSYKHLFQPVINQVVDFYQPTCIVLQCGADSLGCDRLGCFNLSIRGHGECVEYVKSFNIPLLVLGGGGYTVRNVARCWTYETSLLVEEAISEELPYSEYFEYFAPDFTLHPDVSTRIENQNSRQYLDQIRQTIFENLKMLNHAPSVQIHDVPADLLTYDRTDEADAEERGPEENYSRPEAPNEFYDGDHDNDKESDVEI
Sequence of Histone deacetylase 2 (Q92769 whole entry): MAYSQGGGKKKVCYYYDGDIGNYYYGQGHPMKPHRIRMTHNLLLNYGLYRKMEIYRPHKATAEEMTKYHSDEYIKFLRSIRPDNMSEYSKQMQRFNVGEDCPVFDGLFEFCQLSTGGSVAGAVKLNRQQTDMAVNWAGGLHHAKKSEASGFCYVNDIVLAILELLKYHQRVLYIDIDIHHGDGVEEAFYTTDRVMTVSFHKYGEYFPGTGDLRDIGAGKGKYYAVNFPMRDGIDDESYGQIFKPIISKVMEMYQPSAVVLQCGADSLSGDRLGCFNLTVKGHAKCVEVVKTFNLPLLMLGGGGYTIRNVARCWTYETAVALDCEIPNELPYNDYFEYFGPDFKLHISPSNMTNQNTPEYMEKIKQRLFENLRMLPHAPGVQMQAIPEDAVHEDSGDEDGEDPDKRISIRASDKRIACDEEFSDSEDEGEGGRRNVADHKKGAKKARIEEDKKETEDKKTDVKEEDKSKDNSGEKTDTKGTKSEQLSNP

Broadly, the Ki is the dissociation constant of the complex between target and ligand, obtained from inhibition or displacement. As usually defined, the inhibition is the share of the control response that was lost under treatment. For `CC(C)[C@H]1NC(=O)C[C@@H](/C=C/CCCC(=O)O)NC(=O)[C@@H](Cc2ccc(O)cc2)NC(=O)[C@@H](C)NC1=O`, the inhibitory constant (Ki) on Histone deacetylase 3 came to 500 nM; at Histone deacetylase 2, 600 nM; in assay [1] it was 700 nM; at Histone deacetylase 11, 1300 nM; in assay [3] (read-out: Ki) it was 2200 nM; at Histone deacetylase 1, 700 nM. For the same compound, at Histone deacetylase 8, the Ki entry is “Not Active”. Also, the “growth inhibition (GI)” value in the assay with EB-3 is “inactive”. The inhibition in assay [2] is less than 50%.

With `CC(C)[C@H]1NC(=O)C[C@@H](CCCCCC(=O)O)NC(=O)[C@@H](Cc2c[nH]c3ccccc23)NC(=O)[C@@H](C)NC1=O`, the Ki is 500 nM on Histone deacetylase 3; 300 nM at Histone deacetylase 2; 170 nM in assay [1]; 300 nM on Histone deacetylase 11; 1900 nM in assay [3] (read-out: Ki); 900 nM at Histone deacetylase 1. Also, the Ki at Histone deacetylase 8 (read-out: Ki) came to 4300 nM.

Turning to `CC(C)[C@H]1NC(=O)C[C@@H](C/C=C\CCC(=O)O)NC(=O)[C@@H](Cc2ccc(O)cc2)NC(=O)[C@@H](C)NC1=O`, the Ki on Histone deacetylase 3 came out at 300 nM; on Histone deacetylase 2 it was 300 nM; in assay [1], 300 nM; on Histone deacetylase 11 it was 800 nM; in assay [3] (read-out: Ki) it was 6000 nM; at Histone deacetylase 1, 300 nM. Further, the Ki entry at Histone deacetylase 8 is “Not Active”. The “growth inhibition (GI)” value in the assay on EB-3 is “inactive”.

For the compound `CC(C)[C@H]1NC(=O)[C@@H](C)[C@@H](C/C=C\CCC(=O)O)NC(=O)[C@@H](Cc2ccc(O)cc2)NC(=O)[C@@H](C)NC1=O`, the “growth inhibition (GI)” value in the assay on EB-3 was “inactive”.

`CC(C)[C@H]1NC(=O)C[C@@H](/C=C/CCCC(=O)O)NC(=O)[C@@H](Cc2c[nH]c3ccccc23)NC(=O)[C@@H](C)NC1=O`: the Ki on Histone deacetylase 3 was 600 nM; at Histone deacetylase 2 it was 400 nM; in assay [1], 600 nM; at Histone deacetylase 11 it was 1100 nM; in [3] (read-out: Ki), 3700 nM; at Histone deacetylase 1, 500 nM. Besides, the Ki on Histone deacetylase 8 (read-out: Ki) was 3000 nM.

For the compound `CC(C)[C@H]1NC(=O)[C@@H](C)[C@@H](C/C=C\CCC(N)=O)NC(=O)[C@@H](Cc2ccc(O)cc2)NC(=O)[C@@H](C)NC1=O`, the “growth inhibition (GI)” value in the assay on EB-3 is “inactive”.

For the compound `CC(C)[C@H]1NC(=O)C[C@@H](CCCCCC(=O)O)NC(=O)[C@@H](Cc2ccc(O)cc2)NC(=O)[C@@H](C)NC1=O`, the Ki at Histone deacetylase 3 is 200 nM; at Histone deacetylase 2, 300 nM; in [1], 300 nM; on Histone deacetylase 11, 1000 nM; in assay [3] (read-out: Ki), 3000 nM; on Histone deacetylase 1 it was 1000 nM. At Histone deacetylase 8, the Ki entry is listed as “Not Active”. The “growth inhibition (GI)” value in the assay on EB-3 was “inactive”. For the same compound, in assay [2], the inhibition is less than 50%.

On to `CC(C)[C@H]1NC(=O)C[C@@H](/C=C/CCCC(=O)O)NC(=O)[C@@H](Cc2ccccc2)NC(=O)[C@@H](C)NC1=O`, for which the Ki on Histone deacetylase 3 was 1400 nM; at Histone deacetylase 2, 1700 nM; in [1], 1600 nM; on Histone deacetylase 11, 3200 nM; in assay [3], “Not Active”; on Histone deacetylase 1 it was 1200 nM. For the same compound, the Ki on Histone deacetylase 8 (read-out: Ki) is 6000 nM. For the same compound, the inhibition in [4] was less than 50%.

As for `CC(C)[C@H]1NC(=O)[C@@H](C)[C@@H](C/C=C\CCC(=O)O)NC(=O)[C@@H](Cc2ccccc2)NC(=O)[C@@H](C)NC1=O`, the “growth inhibition (GI)” value in the assay with EB-3 is “inactive”.

Turning to `CC(C)[C@H]1NC(=O)C[C@@H](C/C=C\CCC(=O)O)NC(=O)[C@@H](Cc2c[nH]c3ccccc23)NC(=O)[C@@H](C)NC1=O`, the Ki is 500 nM at Histone deacetylase 3; 300 nM at Histone deacetylase 2; 230 nM in [1]; 900 nM at Histone deacetylase 11; “Not Active” in assay [3]; 200 nM on Histone deacetylase 1. At Histone deacetylase 8 (read-out: Ki), the Ki came to 4500 nM. Further, the “growth inhibition (GI)” value in the assay on EB-3 is “inactive”.

Turning to `CC(C)[C@H]1NC(=O)C[C@@H](CCCCCC(=O)O)NC(=O)[C@@H](Cc2ccccc2)NC(=O)[C@@H](C)NC1=O`, the inhibition constant (Ki) on Histone deacetylase 3 is 700 nM; on Histone deacetylase 2 it was 800 nM; in assay [1], 1000 nM; on Histone deacetylase 11 it was 2000 nM; in [3], “Not Active”; at Histone deacetylase 1, 900 nM. In addition, the Ki result at Histone deacetylase 8 is reported as “Not Active”. Also, the inhibition in assay [2] and in [4] was less than 50% throughout.

The record behind these values is ChEMBL document CHEMBL3351463, “Methyl effect in azumamides provides insight into histone deacetylase inhibition by macrocycles” (J Med Chem, 2014).
